RanGTP-Imp inh – inhibitors of RanGTP-importin-beta interaction, primary screen, biochemical, FRET, CFP-Ran, YFP-importin-beta, homogeneous | hit rate 1.1% among 300,000 | inhibition, % (concentration not given with the values) | cell-free CFP-Ran/YFP-importin-beta FRET ratio | Ran GTPase (GTP-bound) - importin-beta complex;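 active = more than half of the replicate wells show a fall in the fluorescence ratio signal beyond about 16%, limit read from the data, passing the limit was not always enough; inconclusive = exactly half of the replicate wells pass the set limit; inactive = fewer than half of replicates pass the limit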;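 note: 0% = DMSO wells and 100% = Ran loaded with GDP instead of GTP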
PHOSPHO1 block – PubChem AID 1565; hit rate 1.1% among 290,000; inhibition, % at 13.3 µM; Phosphoethanolamine/phosphocholine phosphatase (Homo sapiens), Q8TCT1; recombinant PHOSPHO1, absorbance phosphatase assay; in the data active = inhibition above about 60%
Runt-SMMHC FRET – inhibitors of RUNX1 Runt–CBFb-SMMHC binding, primary screen, biochemical, FRET, Cerulean-Runt, Venus-CBFb-SMMHC, uHTS. Runt-related transcription factor 1 (Homo sapiens) + Core-binding factor subunit beta …. Cerulean-Runt/Venus-CBFb-SMMHC FRET ratio 530/480, 1 h. inhibition, % at 20 µM. hit rate 0.74% among 220,000;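 active = mean inhibition across duplicate retests at 20 µM reaching about 50%, limit read from the data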;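 note: 0% = DMSO wells and 100% = wells with excess untagged CBFb-SMMHC; inhibitors lower the FRET ratio by blocking Runt binding to CBFb-SMMHC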
Target sequence (Q01196 whole entry, looked up): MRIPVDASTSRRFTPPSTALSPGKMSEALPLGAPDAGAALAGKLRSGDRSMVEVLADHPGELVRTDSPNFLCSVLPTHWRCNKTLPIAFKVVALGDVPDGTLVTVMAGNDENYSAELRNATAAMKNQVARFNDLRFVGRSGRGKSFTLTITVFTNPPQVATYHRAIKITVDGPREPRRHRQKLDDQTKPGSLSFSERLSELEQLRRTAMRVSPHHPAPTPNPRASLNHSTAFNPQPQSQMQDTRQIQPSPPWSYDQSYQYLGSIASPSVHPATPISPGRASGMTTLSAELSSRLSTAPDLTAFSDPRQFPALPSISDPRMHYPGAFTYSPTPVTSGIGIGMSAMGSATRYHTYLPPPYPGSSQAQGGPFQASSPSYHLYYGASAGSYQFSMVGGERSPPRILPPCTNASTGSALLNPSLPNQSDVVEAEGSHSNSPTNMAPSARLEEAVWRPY
Target sequence (Q13951 whole entry, looked up): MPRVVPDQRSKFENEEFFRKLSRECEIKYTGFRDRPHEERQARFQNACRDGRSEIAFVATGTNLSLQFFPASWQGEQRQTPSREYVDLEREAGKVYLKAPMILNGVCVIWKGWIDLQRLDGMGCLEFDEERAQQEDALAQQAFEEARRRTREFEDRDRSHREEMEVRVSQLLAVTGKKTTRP
HMGR II inh – inhibitors of E. faecalis class II HMGR, primary screen, biochemical, Enterococcus faecalis. HMG-CoA reductase (Enterococcus faecalis, mvaE). purified E. faecalis HMGR, NADPH absorbance 340 nm kinetic. inhibition, % at 10 µM. hit rate 0.41% among 190,000;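 active = inhibition above a set limit, the median over all tested compounds plus 3 SD, cut at about 9.5% in these data; inconclusive = no clear call, values can overlap the other calls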;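 note: enzyme runs in reverse so mevalonate oxidation gives rising NADPH absorbance; 0% = complete reaction with DMSO and 100% = background rate lacking mevalonate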
Wee1 stabilizer – Wee1 degradation inhibitors, primary screen, cell-based, HeLa, Wee1K328M-luciferase, luminescence. AID 1321, 2008. HeLa Luc-Wee1K328M stability; 100% = proteasome inhibitor MG132 effect. reporter increase, % at 5 µM. hit rate 1.2% among 220,000;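 active = activation above the mean of all tested compounds plus 3 SD, set per screening run, cut at about 8.8% in these data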;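 note: cells exposed to compound for 20 h before luminescence read; 0% = DMSO alone and 100% = MG132 at 30 µM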
Runt-CBFb FRET – inhibitors of RUNX1 Runt–CBFb binding, primary screen, biochemical, FRET, Cerulean-Runt, Venus-CBFb, uHTS; Runt-related transcription factor 1 (Homo sapiens) + Core-binding factor subunit beta …; Cerulean-Runt/Venus-CBFb FRET ratio 530/480, 1 h; inhibition, % at 20 µM; hit rate 0.46% among 220,000; AID 1496, 2009;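 active = inhibition over about 50% at 20 µM in the single-dose screen, limit read from the data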;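 note: 0% = DMSO wells and 100% = excess unlabeled CBFb competitor control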
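Measured by: fluorescence energy transfer, 422 nm excitation, 530/480 nm emission; test system: Cerulean-tagged RUNX1 Runt domain (FRET donor) fusion protein; buffer or medium: Tris pH 7.5 buffer with BSA; compound: one dose, 20 µM compound, 1% DMSO; times: two 1 h room-temperature incubations shielded from light; benchmarks: unlabeled CBFb 5 µM, positive control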
An asterisk follows results filed as active; ? = inconclusive; / = no result shown. Only some compounds are listed: those with a hit (about 3.4% of all), similar ones and a draw of the others.

SMILES	RanGTP-Imp inh	PHOSPHO1 block	Runt-SMMHC FRET	HMGR II inh	Wee1 stabilizer	Runt-CBFb FRET
COCCCn1c(N)c(C(=O)NCCC(C)C)c2nc3ccccc3nc21	103*	0	88	3	-1	17
CCCCn1c(NS(=O)(=O)c2ccc(C)cc2)c(C(=O)OCC)c2nc3ccccc3nc21	75*	1	58*	3	-3	10
COc1ccc(Cn2c(N)c(C(=O)NCc3ccco3)c3nc4ccccc4nc32)cc1	61*	32	100*	-3	-2	49
CCC(=O)C(CCN1CCOCC1)(c1ccccc1)c1ccccc1	-1	/	/	/	/	/
N[C@@H](Cc1c[nH]c2ccccc12)c1nnc(SCc2ccccc2)o1	4	22	1	0	-3	-2
COc1ccc(N=C(C)c2c(O)n(C3CCCCC3)c(=O)[nH]c2=O)c(OC)c1	-3	-3	-1	-4	0	-1
O=c1[nH]c(O)c(/C=C2\C=Nc3ccc(OCc4ccccc4)cc32)c(=O)[nH]1	-8	3	/	/	/	/
Nc1c(C(=O)NCc2ccco2)c2nc3ccccc3nc2n1CCN1CCOCC1	46*	22	81*	-2	1	41
CN(C)C(CNC(=O)Cc1ccc(Br)cc1)c1ccccc1 (centres undefined)	-1	19	/	/	/	/
CCCCn1c(N)c(C(=O)OCC2CCCO2)c2nc3ccccc3nc21 (centres undefined)	?	-42	106*	1	0	41
CCOC(=O)/C(CCCN(CC)CC)=N\O	1	95*	8	-5	7	-1
O=C1NC(=S)N(Cc2ccco2)C(=O)/C1=C\c1cccs1	/	77*	25	7	-3	42
CCCCn1c(NC(=O)c2ccco2)c(C(=O)OCC)c2nc3ccccc3nc21	71*	-7	60*	5	-3	18
COCC(C)OC(=O)c1c(N)n(Cc2ccco2)c2nc3ccccc3nc12 (centres undefined)	10	-20	74	0	-1	/
CCN(CC)C(=O)c1ccc(NC(=O)c2cccc(F)c2)cc1	1	7	2	2	8.8*	1
CN(C)c1ccc(/C=C2/C(=N\O)C3CCN2CC3)cc1	57*	-65	29	/	1	1
COC(=O)C1=C(c2ccc(S(C)(=O)=O)cc2)C[C@@H]2CC[C@H]1N2C(=O)N1CCC(O)CC1	2	/	/	/	/	/
CCCCCCNc1nc(OC)nc(N2CC3CC(C2)c2cccc(=O)n2C3)n1 (centres undefined)	3	16	-1	-2	3	0
CC(C)CCn1c(N)c(C(=O)OCC2CCCO2)c2nc3ccccc3nc21 (centres undefined)	?	-15	82*	0	0	38
CCCCCn1c(=O)c(C(=O)Nc2nc3ccccc3[nH]2)c(O)c2ccccc21	2	41	-1	/	10*	1
N[C@@H](Cc1c[nH]c2ccccc12)c1nnc(SCc2ccc(F)cc2)o1	8	62*	-3	-8	2	-4
CCOC(=O)c1c(N)n(Cc2ccco2)c2nc3ccccc3nc12	/	3	70*	1	0	48
CC(C)CCOC(=O)c1c(N)n(CC2CCCO2)c2nc3ccccc3nc12 (centres undefined)	11	-14	65*	-4	10*	22
C=CCN1C(=O)/C(=C/c2cccs2)C(=O)NC1=S	0	4	19	-7	2	10
C=C(C)CSc1nnc([C@@H](N)Cc2c[nH]c3ccccc23)o1	1	89*	1	0	0	0
SMILES	RanGTP-Imp inh	PHOSPHO1 block	Runt-SMMHC FRET	HMGR II inh	Wee1 stabilizer	Runt-CBFb FRET
CC(Cc1ccc(O)cc1)NCC(O)c1cc(O)cc(O)c1 (centres undefined)	17*	-10	7	/	/	13
O=C(COc1ccccc1)N1CCN(CC2CC=CCC2)CC1 (centres undefined)	1	28	/	/	/	/
COc1ccc(Cn2c(O)c(/C=N/NC(=O)c3ccccc3)c(=O)[nH]c2=O)cc1	4	2	6	4	-2	-5
CC1C(c2cccs2)=[N+]([O-])C(C)(C(=O)c2cccs2)N1O (centres undefined)	2	-5	-2	0	-2	0
CC[C@H]1CC2CN3CCc4c([nH]c5cc(OC)ccc45)[C@](C(=O)OC)(C2)[C@H]13	4	/	/	/	/	/
O=C1/C(=C\c2ccc([N+](=O)[O-])cc2)N2CCC1CC2	7	-7	0	-2	-1	1
Nc1c(C(=O)NCc2ccco2)c2nc3ccccc3nc2n1Cc1ccccc1	55*	-13	76*	-2	3	68*
Nc1c(C(=O)NCc2ccco2)c2nc3ccccc3nc2n1Cc1ccc(F)cc1	43*	-4	74*	-5	2	16
CCCCOCCCn1c(N)c(C(=O)OCCOC)c2nc3ccccc3nc21	?	14	103*	-4	-1	44
Cc1c(C=O)c2ccccc2n1Cc1ccc([N+](=O)[O-])cc1	-1	8	2	2	0	-2
CCCCn1c(=O)c(C(=O)Nc2nc3ccccc3[nH]2)c(O)c2ccccc21	/	-8	-2	/	/	-2
COc1cc(C=C2C(=O)NC(=O)NC2=O)ccc1OCc1ccc([N+](=O)[O-])cc1	/	-4	1	-12	12*	5
Cc1ccccc1NS(=O)(=O)c1ccc(OCC(=O)N2CCN(C)CC2)cc1	-1	-2	/	/	/	/
N#CC1=C(N)Oc2cc(O)ccc2C1c1ccc2c(c1)OCO2 (centres undefined)	67*	46	90*	-2	-3	21
CCOc1ccc(NC2=NCCCS2)cc1	?	20	/	/	/	/
CC(C)=CCSc1nnc([C@@H](N)Cc2c[nH]c3ccccc23)o1	2	4	3	-2	-3	1
COc1ccc2c3c([nH]c2c1)C(C)=NCC3	62*	4	73*	3	-1	4
CCCn1c(C(=O)c2ccc(OC)cc2)nc2ccccc21	4	24	1	-3	3	-2
CCN(CC)C(=O)c1ccc(NC(=O)CN2CCc3cc(OC)c(OC)cc3C2)cc1	2	-25	/	/	/	/
Cc1nn(Cc2ccccc2)c(C)c1C(=O)NCc1ccccc1	-6	32	-1	-5	6	-1

Bioassay records deposited in PubChem by several laboratories.
